RanGTP-Imp inh = disruptors of Ran-importin-beta complex formation – biochemical, FRET, CFP-Ran, YFP-importin-beta, homogeneous, primary screen; AID 2216; inhibition, % (no concentration beside the values); 300,000 compounds, 1.1% hits; cell-free CFP-Ran/YFP-importin-beta FRET ratio;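 active = more than half of the replicate wells show a fall in the fluorescence ratio signal beyond about 16%, limit read from the data, passing the limit was not always enough; inconclusive = exactly half of the replicate wells pass the set limit; inactive = fewer than half of replicates pass the limit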
Tb hexokinase = T. brucei hexokinase 1 inhibition. 220,000 compounds, 0.11% hits. inhibition, % at 10 µM. recombinant TbHK1, G6PDH-coupled NADH A340;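 active = inhibition of 50% or more in the single-dose primary screen; inactive = inhibition below 50%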
Runt-SMMHC FRET = inhibitors of human RUNX1 Runt domain binding to CBFb-SMMHC; inhibition, % at 20 µM; 220,000 compounds, 0.74% hits; Cerulean-Runt/Venus-CBFb-SMMHC FRET ratio 530/480, 1 h; Q01196+Q13951;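 active = mean inhibition across duplicate retests at 20 µM reaching about 50%, limit read from the data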;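 note: inhibitors lower the FRET ratio by blocking Runt binding to CBFb-SMMHC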
Hck-Nef inh = blocks Nef-activated human Hck kinase. 220,000 compounds, 0.68% hits. Recombinant Hck-YEEI plus Nef, Z-Lyte FRET kinase assay. inhibition, % at 20 µM. AID 463187;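 active = Hck-Nef kinase inhibition above about 50%, limit read from the data; inactive = inhibition below that limit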
Target sequence (P08631 whole entry, looked up): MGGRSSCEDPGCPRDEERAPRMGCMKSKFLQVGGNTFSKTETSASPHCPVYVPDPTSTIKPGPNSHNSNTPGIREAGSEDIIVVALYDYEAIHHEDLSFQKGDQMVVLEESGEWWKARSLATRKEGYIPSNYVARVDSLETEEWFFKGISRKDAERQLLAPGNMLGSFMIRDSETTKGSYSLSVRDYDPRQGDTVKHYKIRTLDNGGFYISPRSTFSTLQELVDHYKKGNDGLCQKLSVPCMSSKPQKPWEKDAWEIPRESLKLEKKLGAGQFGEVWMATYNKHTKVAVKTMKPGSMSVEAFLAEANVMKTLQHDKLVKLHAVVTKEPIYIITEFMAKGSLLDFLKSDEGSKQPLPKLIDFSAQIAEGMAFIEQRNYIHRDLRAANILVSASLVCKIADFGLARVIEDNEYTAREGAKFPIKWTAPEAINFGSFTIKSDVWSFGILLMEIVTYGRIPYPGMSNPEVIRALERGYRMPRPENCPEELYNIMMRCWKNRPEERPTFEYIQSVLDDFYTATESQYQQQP
Runt-CBFb FRET = blocks binding of human RUNX1 Runt domain to CBFb | AID 1496 | Cerulean-Runt/Venus-CBFb FRET ratio 530/480, 1 h | 220,000 compounds, 0.46% hits | inhibition, % at 20 µM;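 active = inhibition over about 50% at 20 µM in the single-dose screen, limit read from the data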
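Measured by: fluorescence energy transfer, 422 nm excitation, 530/480 nm emission; Assay system: Cerulean-Runt domain; Medium: Tris pH 7.5 buffer with BSA; Measure: loss of energy transfer signal; Controls: 5 µM unlabeled CBFb as full-inhibition high control; Incubation: protein complex preformed 1 h, compound exposure 1 h, room temperature, dark.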
Runt-CBFb TRFRET = Runt-CBFb binding inhibition; TR-FRET RUNX1 Runt domain-CBFb binding; AID 1502; 480 compounds, 20% hits; inhibition, % at 20 µM; shares compounds with Runt-CBFb FRET; in the data active = inhibition above about 40%
Numbers stand for hits. Hits are enriched below; roughly 1.9% of the tested compounds scored in any of these assays.

Screening CNC(=O)COc1ccc(S(=O)(=O)N2CCCC2)cc1 returned RanGTP-Imp inh inactive.
O=c1cc(N2CCC3(CC2)OCCO3)[nH]c(=O)n1-c1ccc(Cl)cc1 was read as RanGTP-Imp inh inactive, Tb hexokinase inactive, Runt-SMMHC FRET inactive, Hck-Nef inh inactive and Runt-CBFb FRET inactive.
`COc1ccc(OC)c2c1C(=O)C(Cl)=C(Cl)C2=O` gave RanGTP-Imp inh inactive, Tb hexokinase inactive, Runt-SMMHC FRET 66.2, Hck-Nef inh inactive, Runt-CBFb FRET 67.9 and Runt-CBFb TRFRET inactive.
For CC(=O)Oc1cc2oc(=O)cc(C)c2cc1Cl the results were RanGTP-Imp inh inactive, Tb hexokinase inactive, Runt-SMMHC FRET 113, Hck-Nef inh active, Runt-CBFb FRET 79 and Runt-CBFb TRFRET inactive.
For COc1ccc(OC)c(-n2c(N)c(C(=O)NCC3CCCO3)c3nc4ccccc4nc32)c1 (stereo not drawn) the results were RanGTP-Imp inh inactive, Tb hexokinase inactive, Runt-SMMHC FRET inactive, Hck-Nef inh inactive and Runt-CBFb FRET inactive.
`Cc1ccc(C2=CC(c3ccccc3)n3ncnc3N2)cc1` (stereo not drawn) gave RanGTP-Imp inh inactive.
Screening O=C(Nc1ccc(NC(=O)c2cccs2)cc1)c1cccs1 returned RanGTP-Imp inh inactive.
`CC(=O)Nc1ccc(S(=O)(=O)Nc2nc3cc4c(cc3nc2Cl)OCCO4)cc1` gave RanGTP-Imp inh inactive, Tb hexokinase inactive, Runt-SMMHC FRET 75, Hck-Nef inh 89, Runt-CBFb FRET 51 and Runt-CBFb TRFRET inactive.
For O=[N+]([O-])c1ccccc1S(=O)(=O)Nc1ccn(Cc2c(F)cccc2Cl)n1 the results were RanGTP-Imp inh inactive.
N#Cc1c(NC(=O)c2ccc([N+](=O)[O-])o2)sc2c1CCC2 was read as RanGTP-Imp inh inactive.
`CC(C)C(C)(C#N)NC(=O)CSc1nnc(-c2ccncc2)n1Cc1ccccc1` (stereo not drawn) gave RanGTP-Imp inh inactive, Tb hexokinase inactive, Runt-SMMHC FRET inactive, Hck-Nef inh inactive, Runt-CBFb FRET 56.4 and Runt-CBFb TRFRET inactive.
CCc1nnc(NC(=O)CSc2nnc(-c3cccnc3)n2CC)s1 was read as RanGTP-Imp inh inconclusive, Tb hexokinase inactive, Runt-SMMHC FRET inactive, Hck-Nef inh inactive, Runt-CBFb FRET 77.1 and Runt-CBFb TRFRET inactive.
Cc1cc(C)c2c(n1)sc1c(-c3ccccc3)c(C#N)c(N)nc12 was read as RanGTP-Imp inh 81.9, Tb hexokinase inactive, Runt-SMMHC FRET 83.0, Hck-Nef inh inactive, Runt-CBFb FRET 60.1 and Runt-CBFb TRFRET inactive.
Screening CN1CCc2c(sc(/N=C/c3c[nH]c4ccccc34)c2C(N)=O)C1 returned RanGTP-Imp inh 46.2, Tb hexokinase inactive, Runt-SMMHC FRET inactive, Hck-Nef inh inactive, Runt-CBFb FRET 53.3 and Runt-CBFb TRFRET inactive.
`O=C(Nc1cc(Cl)ccc1O)c1snnc1-c1ccccc1` gave RanGTP-Imp inh inactive, Tb hexokinase inactive, Runt-SMMHC FRET inactive, Hck-Nef inh inactive and Runt-CBFb FRET inactive.
COc1ccc(/C=N/NC(=O)c2ccccc2NC(=O)c2ccco2)c(OC)c1 was read as RanGTP-Imp inh inactive, Tb hexokinase inactive, Runt-SMMHC FRET inactive, Hck-Nef inh inactive and Runt-CBFb FRET inactive.
CCn1nc(NS(=O)(=O)c2ccc(NC(C)=O)cc2)c2cc3ccccc3nc21 was read as RanGTP-Imp inh inactive.
For Clc1ccc(CSc2ccc(-c3ccco3)nn2)cc1 the results were RanGTP-Imp inh inactive, Tb hexokinase inactive, Runt-SMMHC FRET inactive, Hck-Nef inh inactive, Runt-CBFb FRET 56 and Runt-CBFb TRFRET 52.
Screening Cc1cccc2cc3c(nc12)-c1ccccc1C3=O returned RanGTP-Imp inh inactive.
Screening CC(C)=CCC12Oc3cc(O)ccc3C1(O)Oc1cc(O)c([C@H]3C=C(C)CC(c4ccc(O)cc4O)[C@H]3C(=O)c3ccc(O)cc3O)c(O)c1C2=O (stereo partly drawn) returned RanGTP-Imp inh inactive.
Screening COCCN(C(=O)COC(=O)CCC(=O)c1cccs1)c1c(N)n(Cc2ccccc2)c(=O)[nH]c1=O returned RanGTP-Imp inh inactive.
COC(C(=O)Nc1ccnn1C1CCN(Cc2ccccn2)CC1)c1ccccc1 (stereo not drawn) was read as RanGTP-Imp inh inactive.
Screening COc1cc(-c2nc3ccccc3s2)ccc1O returned RanGTP-Imp inh inactive, Tb hexokinase inactive, Runt-SMMHC FRET 154, Hck-Nef inh 155, Runt-CBFb FRET 79 and Runt-CBFb TRFRET inactive.
Cc1ccc(C(=O)/C=C/C(=O)c2ccc(C)cc2)cc1 was read as RanGTP-Imp inh inactive, Tb hexokinase inactive, Runt-SMMHC FRET inactive, Hck-Nef inh inactive, Runt-CBFb FRET 54 and Runt-CBFb TRFRET inactive.
Screening O=c1cc(CN2CCN(Cc3ccccc3)CC2)c2ccc(O)c(O)c2o1 returned RanGTP-Imp inh inactive.
COc1ccc(-c2nc(=S)[nH][nH]2)cc1OC was read as RanGTP-Imp inh inactive, Tb hexokinase inactive, Runt-SMMHC FRET inactive, Hck-Nef inh inactive, Runt-CBFb FRET 51.4 and Runt-CBFb TRFRET inactive.
N#CC1=C(N)Oc2cc(N)ccc2C1c1ccc(F)cc1 (stereo not drawn) was read as RanGTP-Imp inh 76.1, Tb hexokinase inactive, Runt-SMMHC FRET 86.0, Hck-Nef inh inactive, Runt-CBFb FRET 72.6 and Runt-CBFb TRFRET inactive.
Screening COc1cccc(CN(C)Cc2cc(=O)oc3c(C)c(C)ccc23)c1 returned RanGTP-Imp inh inactive.
For CN(Cc1c(O)ccc2c1oc(=O)c1ccccc12)C1CCCCC1 the results were RanGTP-Imp inh inactive, Tb hexokinase inactive, Runt-SMMHC FRET inactive, Hck-Nef inh inactive and Runt-CBFb FRET inactive.
Screening CCOc1cc(-c2nc3ccccc3s2)ccc1O returned RanGTP-Imp inh inactive, Tb hexokinase inactive, Runt-SMMHC FRET 117, Hck-Nef inh active, Runt-CBFb FRET 55 and Runt-CBFb TRFRET inactive.
`Cc1cc(N2CCOCC2)c2c(N)c(C)cc(C)c2n1` gave Tb hexokinase inactive, Runt-SMMHC FRET inactive, Hck-Nef inh inactive, Runt-CBFb FRET 62 and Runt-CBFb TRFRET inactive.
`CC(C)(C)OC(=O)N1CCC(C(=O)N2CCOCC2)CC1` gave RanGTP-Imp inh inactive, Tb hexokinase inactive, Runt-SMMHC FRET inactive, Hck-Nef inh inactive, Runt-CBFb FRET 84 and Runt-CBFb TRFRET inactive.
N#Cc1c(N)n(-c2cccc(O)c2)c2nc3ccccc3nc12 was read as RanGTP-Imp inh 27, Tb hexokinase inactive, Runt-SMMHC FRET 102, Hck-Nef inh 72, Runt-CBFb FRET 73 and Runt-CBFb TRFRET inactive.
Screening O=C(CNC(=O)c1ccc(Cl)c([N+](=O)[O-])c1)NCC1CCCO1 (stereo not drawn) returned RanGTP-Imp inh inactive.
